# Article PMC4004768 (The Journal of antibiotics, 2013)
# Assays:
# B. subtilis ATCC 6633 [1] = test: membrane potential by flow cytometry with DiOC2; format: cell-based, Bacillus subtilis; details: 0, 0.2, 2, 20 μM, triplicate flow cytometry
# Method in brief: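 Flow cytometry on bacteria exposed to the test compound at 0, 0.2, 2 and 20 μM, with DiOC2 as the membrane-potential dye. The read-out is mean fluorescence intensity averaged over triplicate measurements. An alternative read-out is the ratio of fluorescence at 610 and 530 nm.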
# B. subtilis ATCC 6633 [2] = test: propidium iodide uptake; format: cell-based, Bacillus subtilis; details: B. subtilis ATCC 6633, lower efficiency than nisin
# [3] = cited from earlier work
# B. subtilis ATCC6633 = test: antimicrobial activity assay in liquid medium; format: cell-based, Bacillus subtilis
# [4] = specific activity against B. subtilis ATCC6633, liquid medium
substance,measurement,setting,value
Geobacillin I,"change in mean fluorescence intensity (MFI), DiOC2",B. subtilis ATCC 6633 [1],significant decrease
same,efficiency in PI uptake relative to nisin,B. subtilis ATCC 6633 [2],two-fold lower
same,stability at physiological pH compared to nisin,[3],higher stability
same,MIC relative to nisin,"B. subtilis ATCC6633; B. subtilis ATCC 6633, higher MIC compared to nisin",four-fold higher
same,IC50,B. subtilis ATCC6633; [4],0.56 ± 0.01 µM
same,MIC,B. subtilis ATCC6633; [4],1.0 µM
